Source: PubChem BioAssay
EP2 antag: human EP2 receptor antagonists, primary screen, TR-FRET cAMP, C6 glioma cells; Prostaglandin E2 receptor EP2 subtype (Homo sapiens), P43116; inhibition, % at 25 µM; AID 1422, 2008; C6 glioma cells expressing human EP2; cells stimulated with saturating PGE2; hit rate 0.52% among 260,000;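 active = percent inhibition above 40 after rounding to a whole number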;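 note: rat C6 glioma host cells with rolipram phosphodiesterase inhibitor present; the protocol text gives 20 µM as final concentration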
Target sequence (P43116 whole entry, looked up): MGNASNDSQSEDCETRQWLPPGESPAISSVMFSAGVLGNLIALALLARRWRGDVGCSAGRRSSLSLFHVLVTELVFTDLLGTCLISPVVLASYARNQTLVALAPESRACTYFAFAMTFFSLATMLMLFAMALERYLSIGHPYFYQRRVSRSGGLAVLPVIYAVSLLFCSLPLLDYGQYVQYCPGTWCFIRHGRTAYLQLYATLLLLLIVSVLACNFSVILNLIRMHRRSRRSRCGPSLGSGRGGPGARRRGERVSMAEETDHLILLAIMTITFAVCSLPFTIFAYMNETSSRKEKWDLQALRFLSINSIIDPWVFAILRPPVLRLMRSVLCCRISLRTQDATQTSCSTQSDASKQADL
Hsp70 act: Hsp70 transcriptional activators, primary screen, cell-based, HeLa, Hsp70 promoter luciferase, luminescence, 10 µM; HeLa Hsp70 promoter luciferase reporter; scaled: vehicle 0, proteasome-inhibitor control 100%; activation, % at 10 µM; hit rate 0.04% among 200,000;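 active = activation above the mean across all tested compounds plus 3 SD, cutoff set per campaign, cut at about 5.5% in these data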;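 note: 100% = MG132 at 30 µM as the positive control and 0% = DMSO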
EP2 mod: EP2 receptor modulators, cAMP readout, primary screen, cell-based, HTRF cAMP, PGE2 stimulation | AID 940, 2007 | hit rate 0.83% among 260,000 | induction, % at 25 µM | Prostaglandin E2 receptor EP2 subtype (Homo sapiens), P43116 | EP2-expressing cells, cAMP HTRF FRET, PGE2 co-stimulation;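 active = compounds whose cAMP rise, as percent of the full-agonist control response, exceeds 60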;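 note: rat C6 glioma line stably carrying human EP2 under a CMV promoter; the protocol text gives 20 µM as final concentration; 100% = response of wells given 1 µM PGE2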
Dynein cargo inh: inhibitors of GR-EGFP nuclear translocation, primary screen, dynein cargo transport inhibitor project, imaging, high-content, 3617.4 mouse cells. z-score, hits read low. hit rate 0.47% among 220,000. test concentration mostly 20 µM; stimulated with dexamethasone, 1 µM; hits give low values;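 active = plate z-score of nuclear minus cytoplasmic receptor signal below a set negative limit, without overly bright fluorescence or cell loss, cut at about -3.5 in these data, passing the limit was not always enough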;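 note: z-score of nuclear minus cytoplasmic ring GR-EGFP intensity difference per well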
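Medium: Induction medium lacking tetracycline, stripped serum | Probe or stimulus: 1.0 µM final dexamethasone stimulus | Schedule: 48 h induction, then 1 h compound, then 30 min agonist, 37 °C | Signal: Automated 10x imaging of fixed Hoechst-stained cells | Evaluation: Per-cell GR-EGFP intensity, nucleus versus surrounding cytoplasmic ring, well-averaged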
An asterisk follows results filed as active; . = no result given; ! = not confirmed by another sample. Sampled rows, rich in hits. Any-hit rate of the full collection: about 1.7%.

SMILES	EP2 antag	Hsp70 act	EP2 mod	Dynein cargo inh
CCN(C(=O)C1CC1)c1nc(-c2cc(OC)ccc2OC)cs1	9	.	65*	.
O=C1Nc2ccccc2/C1=C/C(=O)c1cccs1	69*	0	-56	-1.5
CCN1/C(=C/c2ccc3cccc(C)c3[n+]2CC)Sc2ccccc21	63*!	0	-69	-2.2
O=[N+]([O-])c1cc(C(F)(F)F)ccc1NC1CCN(Cc2ccccc2)CC1	8	.	61*	0.17
COc1ccc2[nH]c(=O)c(CN(Cc3cccs3)S(=O)(=O)c3ccc(C(C)=O)cc3)cc2c1	66*	.	-99	.
N#CCOc1nc(N2CCCCC2)nc(N2CCCCC2)n1	12	0	54	0.22
CCc1ccccc1NC(=O)CSc1nc2ccc(OC)cc2cc1C#N	24	.	21	.
Cc1ccc2cc(C#N)c(SCC(=O)Nc3ccccc3)nc2c1C	17	.	27	.
Oc1c(Br)cc(Br)cc1CN(Cc1cc(Br)cc(Br)c1O)C1CCCCC1	40*	.	-26	.
CC1=CC(=O)c2ccccc2C1=O	46*	0	-40	-1.9
O=C(NC1CCCCC1)C(c1ccccc1F)N(Cc1ccco1)C(=O)Cc1cccs1 (configuration not stated)	12	.	63*	.
CCCC(c1nnnn1C(C)(C)C)N(Cc1cc2cc(C)ccc2[nH]c1=O)C1CCCCC1 (configuration not stated)	9	.	66*	.
CCCC(c1nnnn1C1CCCC1)N(Cc1ccco1)Cc1cc2cc(C)cc(C)c2[nH]c1=O (configuration not stated)	16	.	20	.
Cc1cc(C)c2cc(C)c3nnc(SCC(=O)Nc4nc5c(s4)CCCC5)n3c2c1	15	.	13	.
Cc1nc2c3cc(F)ccc3n(Cc3ccccc3F)c2s1	7	0	60	0.24
CC(C)=CCc1c(O)cc(O)c2c(=O)c3c(CC=C(C)C)c(O)ccc3oc12	42*	.	.	.
O=[N+]([O-])c1cc(Cc2cc([N+](=O)[O-])c3cccnc3c2O)c(O)c2ncccc12	75*	.	-16	.
Cc1cc(-c2sccc2Br)nc(-n2cccc2)n1	16	0	65*	0.2
CCOC(=O)C1=C(C)N(C)C(c2ccccc2)(C(F)(F)F)NC1=O (configuration not stated)	43*	.	-18	.
C[N+](C)(Cc1c[nH]c2ccccc12)Cc1c[nH]c2ccccc12	10	.	-4	.
NC(N)=N/N=C/c1ccc(OCc2ccccc2Cl)cc1	96*	0	33	2.4
CCOC(=O)c1c(N)nn(C(=O)c2ccccc2F)c1-c1ccc(OC)cc1	1	0	39	-0.71
Cc1nc(NC(=O)CCCOc2ccc(Cl)cc2)sc1C	17	.	-13	.
CC1=CN2C(=N)/C(=C/c3ccc([N+](=O)[O-])o3)C(=O)N=C2S1	104*	0	-10	3
C=CCn1c(=NC(=O)c2ccco2)sc2cc(C(=O)OCC)ccc21	41*	0	33	0.096
SMILES	EP2 antag	Hsp70 act	EP2 mod	Dynein cargo inh
CCOC(=O)c1cc(C(=O)c2cccs2)n2ccc(C(C)=O)cc12	10	0	64*	-1.7
COc1cc(SC)ccc1C(=O)N1CCN(C(=O)c2ccco2)CC1	7	.	-34	.
O=C(CCCOc1ccc(Cl)cc1Cl)N1CCCc2ccccc21	12	0	22	-0.8
COc1ccc(-c2noc(COc3ccc4c(c3)OCO4)n2)cc1	99*	-1	-17	1
O=C(O)c1ccccc1CN1CCC[C@@H](C(=O)O)C1	48*	.	3	.
CC(C(=O)NCC1CCCCC1)n1nc(-c2cccs2)cc(N)c1=O (configuration not stated)	8	.	-48	.
CN(C)Cc1cc(C(C)(C)C)ccc1-c1ccc(C(C)(C)C)cc1CN(C)C	50*	.	7	.
COc1ccc(C2(C(F)(F)F)NC(=O)N(C)C(=O)N2C)cc1 (configuration not stated)	4	0	19	1.1
CC(C)(C)C(=O)/C(=C\c1ccc([N+](=O)[O-])cc1)n1cncn1	35	2	-32	-5.1*
COc1ccc(-c2nc3c4ccccc4ccn3c2CN2CCCCC2)cc1OC	9	.	64*	-0.18
C[N+](C)(C)CCCSc1nc2ccccc2[nH]1	42*	.	21	.
CCOc1cc(/C=N/NC(N)=O)cc(Br)c1OCC(=O)Nc1ccccc1C	12	0	0	0.15
Cc1ccc(N(C(=O)Cc2cccs2)C(C(=O)NC2CCCC2)c2cccs2)cc1 (configuration not stated)	11	.	80*	.
CC1(c2ccccc2)CC(c2ccccc2)=Nc2ccccc2N1 (configuration not stated)	8	.	88*	-0.3
CC(=O)OCCNc1cc(SC(C)C)c2nonc2c1[N+](=O)[O-]	3	0	-17	-1.2
CCOC(=O)c1cnc2c(Cl)cc(Cl)cc2c1NCCCCCO	13	.	15	.
CCc1ccc2[nH]c(=O)c(CN(Cc3cccs3)C(CC)c3nnnn3C(C)(C)CC)cc2c1 (configuration not stated)	11	.	61*	.
C/C=C/Cn1c(SCc2ccccc2)nc2c1c(=O)[nH]c(=O)n2C	10	0	66*!	0.42
COC(=O)c1c(NC(=O)C(C)C)sc(C(=O)Nc2ccc(OC)cc2)c1C	13	.	19	.
COc1ccccc1-n1c(SCC(=O)Nc2ccc(C)cc2C)nnc1-c1ccncc1	10	.	-6	.
CCCC(c1nnnn1C1CCCCC1)N(Cc1ccco1)Cc1cc2c(C)cc(C)cc2[nH]c1=O (configuration not stated)	20	.	69*	.
S=C1NCN2CCN(CC2)CNC(=S)C(=S)NCN2CCN(CC2)CNC1=S	48*	.	-4	.
Cc1ccc(-c2cc(N)c(=O)n(CC(=O)NC3CCCCC3)n2)s1	7	.	-114	.
CCOC(=O)c1c2c(n3ccccc13)C(=O)c1ccccc1C2=O	46*	.	-42	.
CNc1ccc(Br)cc(C(=O)/C=C/c2cc(OC)ccc2OC)c1=O	7	1	-20	-4.1*
COc1cccc(CC2(CO)CCCN(Cc3ccccc3-c3ccco3)C2)c1 (configuration not stated)	1	0	63*	0.012
CCOc1ccc2[nH]c3c(N4CCc5ccccc5C4)ncnc3c2c1	44*	.	-52	2.3
CCC(NC(C)C)C(O)c1ccc(O)c2[nH]c(=O)ccc12 (configuration not stated)	12	0	78*	-0.44
CCC(c1nnnn1C(C)(C)CC)N(Cc1ccco1)Cc1cc2cc(C)ccc2[nH]c1=O (configuration not stated)	7	.	90*	.
